Calb biofilm kill = kills Candida albicans biofilms. inhibition, % at 6 µM. 85,000 tested, 0.14% active. AID 834. C. albicans biofilm + clotrimazole, Alamar Blue;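 active = inhibition above 20%; inactive = inhibition below 20%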;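 also: preformed 24 hr biofilms exposed to compound for 48 hr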
HCT116 PTEN-null = suppresses growth of cells with PTEN deletion; HCT116 PTEN-null viability, CellTiter-Glo, 60 h; active compounds read low; viability, % at 10 µM; 140,000 tested, 1.2% active; AID 827;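 active = viability at or below a set limit, 4 SD under the median of all tested compounds, cut at about 3.7% in these data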;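 also: PTEN knockout HCT116 line with beta catenin targeted HCT116 as companion control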
Fibroblast inh = blocks proliferation of human lung fibroblasts. 85,000 tested, 1.1% active. LL 47 human lung fibroblast viability, ATP luminescence; active compounds read low. viability, % at 10 µM;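 active = viability at or below 50% in the single dose screen; inactive = viability above 50%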;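 also: compound exposure lasted 72 h before the ATP readout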
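Benchmarks: Cell-only wells, no compound | Test system: LL 47 human lung fibroblasts, passage 12 or lower | Input: 1,150 cells/well | Measured by: CellTiter-Glo luminescence measuring cellular ATP | Medium: IMEM, 15% FBS supplement | Schedule: Overnight attachment after seeding, then 72 h compound exposure at 37 °C | Doses: Compound addition at 0.1% DMSO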
H69AR inhibit = growth inhibitors of human H69AR lung tumor cells | viability, % at 10 µM | 85,000 tested, 6% active | H69AR lung tumor viability, ATP luminescence, 72 h; active compounds read low;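 active = viability at or below 40%; inactive = viability above 40%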;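 also: multidrug resistant small cell line overexpressing MRP-1 efflux transporter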
bCat KO growth = beta-catenin-lacking colon tumor cell growth suppression. viability, % at 10 µM. HCT116 beta-catenin knockout viability, CellTiter-Glo, 60 h; active compounds read low. 140,000 tested, 1.5% active;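 active = viability at or under a set limit, the compound median less 4 SD, cut at about 6% in these data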
HUVEC inhibit = blocks proliferation of human endothelial cells. HUVEC proliferation, CellTiter-Glo luminescence, 72 h; active compounds read low. AID 648. viability, % at 10 µM (by protocol). 86,000 tested, 1.1% active;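 active = viability at or below 30%; inactive = viability above 30%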
Hits are given with their value; – = inactive; · = no result given. This is one part of a sample in which hits are shown more often than they occur.

SMILES	Calb biofilm kill	HCT116 PTEN-null	Fibroblast inh	H69AR inhibit	bCat KO growth	HUVEC inhibit
CC(=O)Nc1cccc(NC(C)=C(C#N)C#N)c1	·	–	·	·	–	·
O=C(NCCc1cccc(F)c1)/C(=C/c1cccnc1)NC(=O)c1ccccc1	·	–	·	·	–	·
CCOC(=O)NC1(NCC(C)C)Oc2ccccc2O1	·	–	·	·	–	·
CC[C@H]1OC(=O)C[C@@H](O)[C@H](C)[C@@H](O[C@@H]2O[C@H](C)C[C@H](N(C)C)[C@H]2O)[C@@H](CC=O)C[C@@H](C)C(=O)C=C[C@]2(C)O[C@H]2[C@@H]1C	–	·	38	25	·	–
O=C(Nc1nc(-c2cccc3ccccc23)cs1)c1cnccn1	·	–	·	·	–	·
Cc1nc(N2CCN(Cc3ccc4c(c3)OCO4)CC2)c2oc3ccccc3c2n1	–	·	–	23.0	·	–
Cc1nc(Nc2ccc3c(c2)OCO3)c2oc3ccccc3c2n1	·	–	·	·	–	·
Cc1ccccc1Cn1ccc(=NCc2ccccc2)cc1	·	–	·	·	–	·
Cc1cc(C)c(-n2c(C)cc(/C=C3/NC(=O)NC3=O)c2C)c(C)c1	–	–	–	17.1	–	–
COc1ccc(CC(=O)n2nc(-c3ccc(Cl)cc3)nc2NCc2ccco2)cc1	–	–	–	30	–	–
Cc1cc(C)c2c(n1)sc1c(N3CCOCC3)ncnc12	–	·	–	–	·	22
CCCCCCOC(=O)C[N+](C)(C)CCOC1CC2CCC1(C)C2(C)C (stereo not given)	·	–	·	·	–	·
O=C(CSC1=NCCN1)NC12CC3CC(CC(C3)C1)C2	–	–	–	16	–	–
Cc1cccc(Cn2c(=O)n(-c3ccc(CC(=O)NCc4ccco4)cc3)c(=O)c3sccc32)c1	–	–	–	20	–	–
CC(Nc1nc(N2CCN(S(C)(=O)=O)CC2)nc2ccccc12)c1ccccc1 (stereo not given)	–	–	–	–	–	14
Cc1nn(CC(=O)Nc2ccc(S(=O)(=O)N(C)C)cc2)c(C)c1[N+](=O)[O-]	·	–	·	·	–	·
O=C(NCCc1nc(-c2ccccc2)cs1)c1ccc(Br)cc1	·	–	·	·	–	·
N#CC1=C(C2CC2)CC(c2ccccc2)C(C#N)=C1N (stereo not given)	–	–	–	39	–	–
CCCN1C(=O)C(O)(C2CC(=O)CC(C)(C)O2)c2ccccc21 (stereo not given)	–	–	–	22.6	–	–
c1ccc(-c2nc(N3CCNCC3)nc3ccccc23)cc1	–	–	–	4.4	–	–
COc1ccc(C(=O)CN2CCN(S(=O)(=O)c3cccc([N+](=O)[O-])c3)CC2)cc1	·	–	·	·	–	·
CCOC(=O)c1cnc2c(OC)cccc2c1Nc1ccc2c(c1)OCCO2	·	–	·	·	–	·
COc1cccc(CNCCc2c[nH]c3ccccc23)c1OCc1ccc(F)cc1	·	1.2	·	·	1.4	·
Cc1nn(-c2ccc(Cl)cc2)c2[nH]c(=O)c(CNCc3ccc4c(c3)OCO4)cc12	–	–	–	32	–	–
Cc1c(Cl)c([N+](=O)[O-])nn1CC(=O)NC12CC3CC(CC(C3)C1)C2	·	–	·	·	–	·
SMILES	Calb biofilm kill	HCT116 PTEN-null	Fibroblast inh	H69AR inhibit	bCat KO growth	HUVEC inhibit
COc1ccc(-c2nnc(SCC(=O)Nc3ncc(C)s3)n2-c2ccccc2)cc1OC	–	–	–	17	–	–
O=C(Nc1ccc(-c2csc(-c3ccccc3)n2)cc1)c1ccccc1	·	–	·	·	–	·
N#Cc1c(NC(=O)c2ccccc2)sc2c1CCC2	–	–	–	21	–	–
Nc1ccccc1Nc1ccccc1	–	–	–	11	–	–
Cc1nc(N2CCC(C)CC2)c2oc3ccccc3c2n1	–	–	–	33.6	–	–
Cc1cnc(NC(=O)c2sc3ccccc3c2Cl)s1	·	–	·	·	–	·
CCCn1c(=O)c2ccccc2n2c(SCc3nc4ccccc4s3)nnc12	–	–	·	31	–	–
COc1cc(-c2nc3cnccn3c2Nc2ccc(C(C)C)cc2)ccc1O	–	–	45.5	0.5	–	3.2
Cc1cc(C(=O)Nc2sc3c(c2C#N)CCC(C(C)(C)C)C3)no1 (stereo not given)	–	–	–	23	–	–
Cc1cc(C)n(-c2ccc(C(=O)OCn3nnc4ccccc4c3=O)cc2)n1	–	–	–	–	–	–
N#CC(C#N)=C1C=CC=CN1/C(=C\c1ccco1)C(=O)c1ccccc1	·	1.8	·	·	1.9	·
CCC(C)n1c(NC(=O)c2ccccc2)c(C#N)c2nc3ccccc3nc21 (stereo not given)	–	·	–	2.9	·	–
CCn1nc(C)c(/C=N/NC(=S)Nc2ccc(Cl)cc2Cl)c1C	·	3.8	·	·	–	·
c1ccc2c(c1)[nH]c1c(N3CCC4(CC3)OCCO4)ncnc12	–	–	–	39	–	–
Cn1c(-c2ccc3c(c2)OCO3)cnc1NCc1ccccc1	–	–	–	23.9	–	–
CN=C1SC(CC(=O)Nc2sc3c(c2C#N)CCCC3)C(=O)N1C (stereo not given)	–	–	–	21	–	–
COc1cccc(CNCCO)c1OCc1ccccc1Cl	·	–	·	·	–	·
CCN(CC)c1ccc(NC(=O)c2cccc(C)c2OC)c(C)c1	–	–	–	–	–	–
Cc1nc2ccccc2n1CCc1nc2c3ccccc3nc(SCC(=O)NCc3ccco3)n2n1	–	–	10	21	–	–
CN(c1ccccc1)c1ccc(/C=N/NC(=O)CC#N)cc1	·	–	·	·	–	·
CCOC(=O)C1CCN(c2nc(-c3ccccc3)nc3c2oc2ccccc23)CC1	–	–	–	–	–	–
CCN(CC)S(=O)(=O)c1ccc2[nH]c(=O)cc(C(=O)Nc3ccc(C)c(S(=O)(=O)N(CC)CC)c3)c2c1	·	–	·	·	–	·
N#Cc1c(NC(=O)c2cccnc2)sc2c1CCC2	–	–	–	21	–	–
COC(=O)c1ccc2c(=O)n(CCN3CCOCC3)c(SCC(=O)NC3CCCCC3)nc2c1	–	·	–	–	·	–
Cc1ccccc1S(=O)(=O)c1c(C)cc(-c2ccccc2)[nH]c1=O	·	–	·	·	–	·
SMILES	Calb biofilm kill	HCT116 PTEN-null	Fibroblast inh	H69AR inhibit	bCat KO growth	HUVEC inhibit
COc1ccc(NC(=O)c2cc3n(n2)C(C(F)(F)F)CC(c2ccco2)N3)cc1 (stereo not given)	–	–	–	–	–	–
Cc1ccc(NC(=O)C2C3C=CC4(CN(Cc5cccnc5)C(=O)C24)O3)cc1F (stereo not given)	–	–	–	–	–	–
CCOC(=O)c1c(NC(=O)C2CCCO2)sc(C(=O)OC(C)(C)C)c1C (stereo not given)	–	–	–	10.1	–	–
Cc1nc(SCC(=O)NCCc2ccc(Cl)cc2)nc(C)c1C	–	–	–	–	–	–
CN(C)CCNC(=O)/C(=C/c1ccc(-c2ccc(Cl)cc2Cl)o1)NC(=O)c1ccccc1	·	1.5	·	·	1.9	·
Cc1sc2nc(CN3CCOCC3)nc(Cl)c2c1C	·	–	·	·	–	·
CCCOc1ccc(C(=O)C(CN2CCOCC2)c2ccccc2)cc1 (stereo not given)	–	2.1	46	1.6	2.6	3.0
O=C(CC(c1ccccc1)c1ccccc1)Nc1ccc(Cl)cn1	–	–	–	17	–	–
